This is an account of results in ChEMBL document CHEMBL1122690, “Synthesis of potential antifilarial agents. 1-(5-Benzoylbenzimidazol-2-yl)-3-alkyl- and -arylureas” (1984).

Common to all, as to assay type: functional
In experiment [1] the test system is Brugia pahangi. The experiment can be described thus: Antifilarial activity (percent reduction of live Brugia pahangi at necropsy relative to controls) was evaluated at dose of 100 mg/kg/day administered subcutaneously. Particulars: route subcutaneous. Put shortly:
(§1)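 Male jirds (Meriones unguiculatus) carrying adult Brugia pahangi and Litomosoides carinii. Infection was by intraperitoneal inoculation of 24-25 L. carinii larvae 76–133 days before treatment, followed by 49-50 immature B. pahangi. Dosing was daily for 5 days. Necropsy was 55–70 days after the first dose, with a search of the pleural and peritoneal cavities. Live adult worms were scored as % reduction versus controls, usually averaged over 3 animals.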

The test system of experiment [2] is Litomosoides carinii. The experiment is described as follows: Antifilarial activity (percent reduction of live Litomosoides carinii at necropsy relative to controls) was evaluated at dose of 100 mg/kg/day administered subcutaneously. The settings on record: route subcutaneous. Summed up:
as §1

The test system of experiment [3] is Brugia pahangi. The experiment can be described thus: Antifilarial activity (percent reduction of live Brugia pahangi at necropsy relative to controls) was evaluated at dose of 25 mg/kg/day administered subcutaneously. The settings on record: route subcutaneous. Summed up: as §1
The subject of experiment [4] is Brugia pahangi. The experiment can be described thus: Antifilarial activity (percent reduction of live Brugia pahangi at necropsy relative to controls) was evaluated at dose of 6.25 mg/kg/day administered subcutaneously. Particulars: route subcutaneous. Put shortly:
as §1

The subject of experiment [5] is Litomosoides carinii. The experiment can be described thus: Antifilarial activity (percent reduction of live Litomosoides carinii at necropsy relative to controls) was evaluated at dose of 25 mg/kg/day administered subcutaneously. Particulars: route subcutaneous. Put shortly: as §1
Experiment [6] relates to Litomosoides carinii. The experiment can be described thus: Antifilarial activity (percent reduction of live Litomosoides carinii at necropsy relative to controls) was evaluated at dose of 6.25 mg/kg/day administered subcutaneously. Particulars: route subcutaneous. Summed up:
as §1

Experiment [7] relates to Brugia pahangi. The experiment can be described thus: Antifilarial activity (percent reduction of live Brugia pahangi at necropsy relative to controls) was evaluated at dose of 1.56 mg/kg/day administered subcutaneously. Particulars: route subcutaneous. Put shortly: as §1
The test system of experiment [8] is Litomosoides carinii. The experiment is described as follows: Antifilarial activity (percent reduction of live Litomosoides carinii at necropsy relative to controls) was evaluated at dose of 1.56 mg/kg/day administered subcutaneously. The settings on record: route subcutaneous. Put shortly: as §1
The test system of experiment [9] is Litomosoides carinii. The experiment is described as follows: Antifilarial activity (percent reduction of live Litomosoides carinii at necropsy relative to controls) was evaluated at dose of 100 mg/kg/day administered perorally. Particulars: route oral; in the assay text read “25 mg/kg/day” for “100 mg/kg/day”. Summed up: as §1

Each structure is given as a SMILES string.

In the case of `CCCNC(=O)Nc1nc2cc(C(=O)c3ccccc3)ccc2[nH]1`, the Reduction in the experiment with Brugia pahangi [1] and in the experiment on Litomosoides carinii [2] was 0% each time.

With `CN1CCN(C(=O)Nc2nc3cc(C(=O)c4ccccc4)ccc3[nH]2)CC1`, the Reduction with Brugia pahangi [1] and in the experiment with Litomosoides carinii [2] was 0% each time.

Take `O=C(NCCO)Nc1nc2cc(C(=O)c3ccccc3)ccc2[nH]1`: the results for the Reduction with Brugia pahangi [1] and in the experiment with Litomosoides carinii [2] were 15% and 20%, respectively.

Regarding `O=C(Nc1ccc(Cl)c(Cl)c1)Nc1nc2cc(C(=O)c3ccccc3)ccc2[nH]1`, the Reduction in the experiment on Brugia pahangi [1] worked out at 0%; in the experiment with Litomosoides carinii [2] it was 9%.

`CN(C)C(=O)Nc1nc2cc(C(=O)c3ccccc3)ccc2[nH]1`: the Reduction with Brugia pahangi [1] came out at 100%; in the experiment with Brugia pahangi [3] it was 0%; in the experiment with Brugia pahangi [4] it was 0%; in the experiment on Litomosoides carinii [2], 100%; with Litomosoides carinii [5], 87%; in the experiment on Litomosoides carinii [6], 61%.

With `O=C(Nc1ccc(F)cc1)Nc1nc2cc(C(=O)c3ccccc3)ccc2[nH]1`, the Reduction with Brugia pahangi [1] is reported as 6%; in the experiment on Litomosoides carinii [2] it was 66%.

In the case of `O=C(Nc1nc2cc(C(=O)c3ccccc3)ccc2[nH]1)Nc1ccccc1[N+](=O)[O-]`, the Reduction stood at 6% in the experiment with Brugia pahangi [1] and 0% in the experiment with Litomosoides carinii [2].

In the case of `Cc1ccc(NC(=O)Nc2nc3cc(C(=O)c4ccccc4)ccc3[nH]2)cc1`, the figures for the Reduction in the experiment with Brugia pahangi [1] and with Litomosoides carinii [2] were 0% and 27%, respectively.

For `Cc1cccc(NC(=O)Nc2nc3cc(C(=O)c4ccccc4)ccc3[nH]2)c1`, the Reduction in the experiment with Brugia pahangi [1] and with Litomosoides carinii [2] was 0% each time.

`O=C(Nc1ccc([N+](=O)[O-])cc1)Nc1nc2cc(C(=O)c3ccccc3)ccc2[nH]1`: the Reduction in the experiment on Brugia pahangi [1] came out at 9%; with Litomosoides carinii [2] it was 0%.

In the case of `O=C(Nc1nc2cc(C(=O)c3ccccc3)ccc2[nH]1)Nc1ccccc1F`, the Reduction in the experiment on Brugia pahangi [1] and in the experiment on Litomosoides carinii [2] was 0% throughout.

As to `O=C(Nc1cccc([N+](=O)[O-])c1)Nc1nc2cc(C(=O)c3ccccc3)ccc2[nH]1`, the figures for the Reduction in the experiment with Brugia pahangi [1] and in the experiment with Litomosoides carinii [2] were 0% and 32%, respectively.

Turning to `O=C(Nc1ccccc1)Nc1nc2cc(C(=O)c3ccccc3)ccc2[nH]1`, the Reduction in the experiment on Brugia pahangi [1] is on record as 0%; with Litomosoides carinii [2], 66%.

For the compound `COC(=O)Nc1nc2cc(C(=O)c3ccccc3)ccc2[nH]1` [MEBENDAZOLE], the Reduction with Brugia pahangi [7] stood at 12.5%; with Brugia pahangi [3], 100%; in the experiment with Brugia pahangi [4], 100%; with Litomosoides carinii [5], 100%; in the experiment on Litomosoides carinii [6], 100%; in the experiment on Litomosoides carinii [8], 97%.

`Cc1ccc(C(=O)Nc2ccc(S(=O)(=O)O)c3cc(S(=O)(=O)O)cc(S(=O)(=O)O)c23)cc1NC(=O)c1cccc(NC(=O)Nc2cccc(C(=O)Nc3cc(C(=O)Nc4ccc(S(=O)(=O)O)c5cc(S(=O)(=O)O)cc(S(=O)(=O)O)c45)ccc3C)c2)c1` [SURAMIN] gave a Reduction in the experiment with Litomosoides carinii [9] of 71%.
